Assay results taken from ChEMBL document CHEMBL3272265, “Interferon inducing activities of derivatives of 1,3-dimethyl-4-(3-dimethylaminopropylamino)-1H-pyrazolo(3,4-b)quinoline and related compounds” (J Med Chem, 1976).
Calls of active or inactive are those of the source. The rule behind the calls is not given here.

Test system: Mus musculus
Experiment: Induction of interferon level >= 32 units/mL in ip dosed CD-1 mouse serum after 18 to 20 hrs by vesicular stomatitis virus plaque reduction assay
Format: functional
Details: CD-1, Serum, read-out: MED
Method in brief: (§1)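 Female CD-1 mice (15 g; at least three per dose) received compound dissolved or suspended in sterile distilled water, orally or ip. They were bled 18–20 hr later and sera pooled. Interferon was titrated by plaque reduction in mouse L cells challenged with vesicular stomatitis virus, with an NIAID reference mouse interferon standard. MED was the lowest dose giving ≥32 units/ml. Top doses were 400 mg/kg po and 300 mg/kg ip.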

Compound	minimal effective dose
CCN1CCCC(Nc2c3ccccc3nc3c2c(C)nn3C)C1.Cl (centres undefined)	≥ 300 mg/kg
Cc1nn(C)c2nc3ncccc3c(NCCCN(C)C)c12.Cl	≥ 300 mg/kg
Cc1nn(C)c2nc3cc(CO)ccc3c(NCCCN(C)C)c12.Cl	100 mg/kg
Cc1nn(C)c2nc3ccccc3c(CNCCCN(C)C)c12.Cl	≥ 300 mg/kg
COc1cccc2c(NCCCN(C)C)c3c(C)nn(C)c3nc12.Cl	50 mg/kg
COc1ccc2c(NCCCN(C)C)c3c(C)nn(C)c3nc2c1.Cl	50 mg/kg
Cc1nn(C)c2nc3ccccc3c(NCCCCNc3c4ccccc4nc4c3c(C)nn4C)c12	≥ 300 mg/kg
Cc1ccc2c(NCCCN(C)C)c3c(C)nn(C)c3nc2c1C.Cl	200 mg/kg
COc1cc2nc3c(c(C)nn3C)c(NCCCN(C)C)c2cc1OC.Cl	50 mg/kg
Cc1nn(C)c2nc3cc4ccccc4cc3c(NCCCN(C)C)c12.Cl	100 mg/kg
Cc1nn(C)c2nc3ccccc3c(NCCCCCN(C)C)c12.Cl	150 mg/kg
Cc1ccc2nc3c(c(C)nn3C)c(NCCCN(C)C)c2c1.Cl	50 mg/kg
CCN(CC)CCCNc1c2ccccc2nc2c1c(C)nn2C.Cl	300 mg/kg
Cc1cc2nc3c(c(C)nn3C)c(NCCCN(C)C)c2cc1C.Cl	25 mg/kg
Cc1nn(C)c2nc3cc(Cl)ccc3c(NCCCN(C)C)c12.Cl	≥ 100 mg/kg
Cc1nn(C)c2nc3ccccc3c(NCCCN)c12.Cl	≥ 300 mg/kg
Cc1nn(C)c2nc3ccccc3c(NCCCNC(C)C)c12.Cl	≥ 300 mg/kg
CNCCCNc1c2ccccc2nc2c1c(C)nn2C.Cl	150 mg/kg
Cc1nn(C)c2nc3ccccc3c(NCCCN3CCNCC3)c12.Cl	100 mg/kg
COc1cccc2nc3c(c(C)nn3C)c(NCCCN(C)C)c12.Cl	100 mg/kg
Cc1nn(C)c2nc3ccccc3c(NCCCNC(C)(C)C)c12.Cl	≥ 300 mg/kg
CCNc1ccc2nc3c(c(C)nn3C)c(NCCCN(C)C)c2c1.Cl	25 mg/kg
COc1cc(OC)c2c(NCCCN(C)C)c3c(C)nn(C)c3nc2c1.Cl	25 mg/kg
Cc1nn(C)c2nc3ccccc3c(NCCCN(C)CCCN(C)C)c12.Cl	> 300 mg/kg
Cc1nn(C)c2nc3ccccc3c(NCCCN3CCN(C)CC3)c12.Cl	300 mg/kg
Cc1nn(C)c2nc3c(ccc4ncccc43)c(NCCCN(C)C)c12.Cl	100 mg/kg
Cc1nn(C)c2nc3ccccc3c(NN3CCN(C)CC3)c12.Cl	300 mg/kg

Test system: Mus musculus
Experiment: Induction of interferon level in CD-1 mouse serum at 400 mg/kg, po after 18 to 20 hrs by vesicular stomatitis virus plaque reduction assay
Format: functional, organism-based
Parameters: dose 400 mg/kg
Details: not given
Method in brief: (§2)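 Dosing was oral or ip in 15-g female CD-1 mice, at least three per dose level, with compound in sterile distilled water as a solution or suspension. Pooled sera were collected 18–20 hr after dosing. Interferon units/ml were quantified by a plaque reduction assay on mouse L cells with vesicular stomatitis virus challenge, run against an NIAID reference mouse interferon standard.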

Compound	Activity
Cc1nn(C)c2nc3ccccc3c(CCNCCCN(C)C)c12	inactive
Cc1nn(C)c2nc3c(cnn3C)c(NCCCN(C)C)c12	inactive
Cc1nsc2nc3ccccc3c(NCCCN(C)C)c12	inactive
Cc1nn(C)c2nc3ccccc3c(N)c12	inactive
Cc1nn(C)c2ncc(C(=O)O)c(NCCCN(C)C)c12	inactive
Cc1nn(C)c2nc3ccccc3c(NCCC[S+](C)[O-])c12 (centres undefined)	inactive
Cc1nn(C)c2nc3ccccc3cc12	inactive
Cc1nn(C)c2c1Cc1ccccc1N2	inactive
Cc1nn(C)c2nc3cccc(NCCCN(C)C)c3cc12	inactive
Cc1nn(C)c2nc3ccccc3c(NCCCO)c12	inactive
Cc1nn(C)c2nc3ccccc3c(SCc3ccccc3)c12	inactive
Cc1cccc2c(NCCCN(C)C)c3ccccc3nc12	inactive
Cc1nn(C)c2nc3cccc([N+](=O)[O-])c3c(NCCCN(C)C)c12	inactive
Cc1nn(C)c2nc3ccccc3c(NCCCCl)c12	inactive
Cc1nn(C)c2nc3cc(N)ccc3c(NCCCN(C)C)c12	inactive
Cc1nn(C)c2nc3cc(C(N)=O)ccc3c(NCCCN(C)C)c12	inactive
Cc1nn(C)c2nccc(NCCCN(C)C)c12	inactive
Cc1nn(C)c2nc3ccccc3c(Cl)c12	inactive
CSCCCNc1c2ccccc2nc2c1c(C)nn2C	inactive
Cc1nn(C)c2nc3c(c(C)nn3C)c(NCCCN(C)C)c12	inactive
CC(=O)Nc1ccc2c(NCCCN(C)C)c3c(C)nn(C)c3nc2c1	inactive
CNc1c2ccccc2nc2c1c(C)nn2C	inactive
CCN(CC)CCCC(C)Nc1c2ccccc2nc2c1c(C)nn2C (centres undefined)	inactive
Cc1nn(C)c2nc3c(cc12)CCCC3	inactive

Test system: Mus musculus
Experiment: Toxicity in CD-1 mouse at 300 mg/kg, ip
Format: organism-based
Parameters: dose 300 mg/kg, route intraperitoneal
Details: in vivo

Compound	Activity
Cc1nn(C)c2nc3ccccc3c(NCCCNC3CCCCC3)c12.Cl	Toxic

Test system: Mus musculus
Experiment: Induction of interferon level in CD-1 mouse serum at 300 mg/kg, ip after 18 to 20 hrs by vesicular stomatitis virus plaque reduction assay
Format: functional, organism-based
Parameters: dose 300 mg/kg
Details: not given
Method in brief: as §2

Compound	Activity
Cc1nn(C)c2nc3cc([N+](=O)[O-])ccc3c(NCCCN(C)C)c12	inactive
Cc1nn(C)c2nc3c(Cl)cccc3c(NCCCN(C)C)c12	inactive
Cc1n[nH]c2nc3ccccc3c(NCCCN(C)C)c12	inactive
Cc1nn(C)c2nc3ccccc3c(CCNCCCNCCCN(C)C)c12	inactive
CNCc1c2ccccc2nc2c1c(C)nn2C	inactive
Cc1cc(Nc2c3ccccc3nc3c2c(C)nn3C)n(C)n1	inactive
Cc1nn(C)c2nc3ccc(S(=O)(=O)NCCCN(C)C)cc3c(NCCCN(C)C)c12	inactive
Cc1nn(C)c2nc3ccccc3c(NCCCN(CCO)CCO)c12	inactive
Cc1nn(C)c2nc3ccccc3c(NCCCNC=O)c12	inactive
Cc1cc(NCCCNc2c3ccccc3nc3c2c(C)nn3C)n(C)n1	inactive
Cc1nn(C)c2nc3ccccc3c(S)c12	inactive
Cc1nn(CC(=O)NCCCN(C)C)c2nc3ccccc3c(NCCCN(C)C)c12	inactive
Cc1nn(C)c2nc3ccccc3c(N3CCCCC3CCN(C)C)c12 (centres undefined)	inactive
Cc1nn(C)c2nc3cc(C(=O)NCCCN(C)C)ccc3c(NCCCN(C)C)c12	inactive
Cc1nn(CCO)c2nc3ccccc3c(NCCCN(C)C)c12	inactive
Cc1nn(-c2ccccc2)c2nc3ccccc3c(NCCCN(C)C)c12	inactive
Cc1nn(C)c2nc3ccc(S(N)(=O)=O)cc3c(NCCCN(C)C)c12	inactive
Cc1nn(C)c2nc3cc(C(=O)O)ccc3c(NCCCN(C)C)c12	inactive
CN(C)CCCNc1ccnc2ccccc12	inactive

Compound	Activity
COC(=O)CCCNc1c2ccccc2nc2c1c(C)nn2C	inactive
Cc1nn(C)c2nc3ccccc3c(NCCCC(=O)O)c12	inactive
CC(=O)Nc1ccc2nc3c(c(C)nn3C)c(NCCCN(C)C)c2c1	inactive
Cc1cc(Nc2ccccc2C(=O)NCCCN(C)C)n(C)n1	inactive
Cc1nn(C)c2nc3cc(O)ccc3c(NCCCN(C)C)c12	inactive
Cc1nn(C)c2nc3ccccc3c(NCc3ccccc3N(C)C)c12	inactive
Cc1nn(C)c2nc3ccccc3c(NC34CC5CC(CC(C5)C3)C4)c12	inactive
Cc1nn(C)c2nc3ncncc3c(NCCCN(C)C)c12	inactive
Cc1nn(C)c2nc3ccc(O)cc3c(NCCCN(C)C)c12	inactive
Cc1cc(Nc2ccccc2CNCCCN(C)C)n(C)n1	inactive
Cc1nn(CC(=O)O)c2nc3ccccc3c(NCCCN(C)C)c12	inactive
CN(C)CCCNc1ccncc1	inactive
Cc1nn(C)c2nc3ccc(N)cc3c(NCCCN(C)C)c12	inactive
Cc1nn(-c2ccc(C(=O)O)cc2)c2nc3ccccc3c(NCCCN(C)C)c12	inactive
Cc1nn(C)c2nc3cccc(N)c3c(NCCCN(C)C)c12	inactive
COc1ccc(-n2nc(C)c3c(NCCCN(C)C)c4ccccc4nc32)cc1	inactive
COC(=O)c1ccc2c(NCCCN(C)C)c3c(C)nn(C)c3nc2c1	inactive
Cc1nn(C)c2nc3ccc(S(=O)(=O)O)cc3c(NCCCN(C)C)c12	inactive

Test system: Mus musculus
Experiment: Induction of interferon level >= 32 units/mL in po dosed CD-1 mouse serum after 18 to 20 hrs by vesicular stomatitis virus plaque reduction assay
Format: functional
Details: CD-1, Serum, read-out: MED
Method in brief: as §1

Compound	minimal effective dose
Cc1nn(C)c2nc3cc(CO)ccc3c(NCCCN(C)C)c12.Cl	200 mg/kg
Cc1nn(C)c2nc3ccccc3c(NCCN(C)C)c12.Cl	400 mg/kg
Cc1nn(C)c2nc3ccccc3c(NCCCN3CCCC3)c12.Cl	200 mg/kg
COc1cccc2c(NCCCN(C)C)c3c(C)nn(C)c3nc12.Cl	100 mg/kg
COc1ccc2c(NCCCN(C)C)c3c(C)nn(C)c3nc2c1.Cl	50 mg/kg
Cc1cc(C)c2nc3c(c(C)nn3C)c(NCCCN(C)C)c2c1.Cl	400 mg/kg
Cc1ccc2c(NCCCN(C)C)c3c(C)nn(C)c3nc2c1C.Cl	200 mg/kg
COc1cc2nc3c(c(C)nn3C)c(NCCCN(C)C)c2cc1OC.Cl	50 mg/kg
Cc1nn(C)c2nc3ccc(F)cc3c(NCCCN(C)C)c12.Cl	≥ 400 mg/kg
Cc1nn(C)c2nc3ccccc3c(NCCCCCN(C)C)c12.Cl	200 mg/kg
CCN(CC)CC(O)CNc1c2ccccc2nc2c1c(C)nn2C.Cl (centres undefined)	400 mg/kg
Cc1ccc2nc3c(c(C)nn3C)c(NCCCN(C)C)c2c1.Cl	50 mg/kg
CCN(CC)CCCNc1c2ccccc2nc2c1c(C)nn2C.Cl	400 mg/kg
Cc1nn(C)c2nc3ccccc3c(NCCCCCCN(C)C)c12.Cl	200 mg/kg
Cc1cc2nc3c(c(C)nn3C)c(NCCCN(C)C)c2cc1C.Cl	50 mg/kg
Cc1nn(C)c2nc3cc(Cl)ccc3c(NCCCN(C)C)c12.Cl	≥ 100 mg/kg
Cc1nn(C)c2nc3ccccc3c(NCCCCN(C)C)c12.Cl	200 mg/kg
CNCCCNc1c2ccccc2nc2c1c(C)nn2C.Cl	200 mg/kg
CN(C)CCCNc1c2ccccc2nc2c1cnn2C.Cl	200 mg/kg
CN(C)CCCNc1c2ccccc2nc2c1ccn2C	200 mg/kg
COc1cccc2nc3c(c(C)nn3C)c(NCCCN(C)C)c12.Cl	100 mg/kg
Cc1nn(C)c2nc3cc(F)ccc3c(NCCCN(C)C)c12.Cl	≥ 100 mg/kg
CCNc1ccc2nc3c(c(C)nn3C)c(NCCCN(C)C)c2c1.Cl	50 mg/kg
COc1cc(OC)c2c(NCCCN(C)C)c3c(C)nn(C)c3nc2c1.Cl	25 mg/kg
Cc1nn(C)c2nc3c(ccc4ncccc43)c(NCCCN(C)C)c12.Cl	100 mg/kg
